Laboratory results published in publication PMC6761749 (ACS Omega, 2019).

Key:
human PBMCs = assay: TNFα induction from human PBMCs; type: cell-based; settings: hPBMCs, in the dose range evaluated
Summary of the method: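 Donor PBMCs from healthy human whole blood were isolated on a Ficoll-Hypaque 1.077 gradient and plated at 0.5 × 10^6 cells/well in RPMI-1640 with pen/strep/glutamine and 10% heat-inactivated FBS. Test compounds (stocks 3–5 mg/mL in 2% glycerol–10% DMSO/water) were added at increasing concentrations for 24 h. Supernatant TNFα and IFNα were measured by ELISA. MEC is the lowest tested dose inducing cytokine. Values come from one of three donors.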

human TLR7 = target: T1, human TLR7 (Homo sapiens, UniProt Q9NYK1); assay: HEK293-hTLR7 NFκB SEAP reporter assay; type: cell-based; settings: comparator 1b
T1 sequence (Q9NYK1 27-1049): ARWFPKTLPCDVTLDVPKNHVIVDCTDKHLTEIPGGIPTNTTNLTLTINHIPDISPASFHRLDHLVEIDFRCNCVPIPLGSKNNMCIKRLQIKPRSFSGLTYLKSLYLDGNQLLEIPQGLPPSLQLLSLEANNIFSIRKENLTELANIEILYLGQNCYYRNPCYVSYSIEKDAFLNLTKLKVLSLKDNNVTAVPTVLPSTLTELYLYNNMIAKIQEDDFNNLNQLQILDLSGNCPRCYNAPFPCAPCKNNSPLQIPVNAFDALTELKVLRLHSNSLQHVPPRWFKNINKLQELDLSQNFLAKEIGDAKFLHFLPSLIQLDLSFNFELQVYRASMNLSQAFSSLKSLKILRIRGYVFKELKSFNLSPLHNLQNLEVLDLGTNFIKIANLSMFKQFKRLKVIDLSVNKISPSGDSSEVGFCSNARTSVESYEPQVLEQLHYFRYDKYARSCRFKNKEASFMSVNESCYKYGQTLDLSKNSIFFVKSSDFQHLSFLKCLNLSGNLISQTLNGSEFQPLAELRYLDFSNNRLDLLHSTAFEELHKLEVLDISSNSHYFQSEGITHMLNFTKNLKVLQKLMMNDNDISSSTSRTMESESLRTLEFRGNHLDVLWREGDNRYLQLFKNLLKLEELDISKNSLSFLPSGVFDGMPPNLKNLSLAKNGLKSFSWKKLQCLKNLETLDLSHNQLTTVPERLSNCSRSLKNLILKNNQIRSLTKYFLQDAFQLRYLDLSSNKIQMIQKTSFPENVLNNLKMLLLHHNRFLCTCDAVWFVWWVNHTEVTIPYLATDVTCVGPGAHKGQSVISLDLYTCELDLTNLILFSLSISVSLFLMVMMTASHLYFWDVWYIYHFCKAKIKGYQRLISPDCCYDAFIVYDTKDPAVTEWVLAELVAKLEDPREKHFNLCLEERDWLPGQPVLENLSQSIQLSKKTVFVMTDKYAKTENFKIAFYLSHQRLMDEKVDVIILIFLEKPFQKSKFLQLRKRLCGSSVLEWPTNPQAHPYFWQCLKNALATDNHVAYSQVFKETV

| Compound | TNFα induction (human PBMCs) | fold less active (hTLR7) than 1b (human TLR7) [fold] |
| --- | --- | --- |
| CCCCOc1nc(N)c2[nH]c(=O)n(C3CNC3)c2n1.Cl [Compound 3a, 6-Amino-2-butoxy-9-(3-azetidinyl)-7,9-dihydro-8H-purin-8-one Hydrochloride] | did not induce measurable TNFα | – |
| CCCCOc1nc(N)c2[nH]c(=O)n(CCN3CCNCC3)c2n1.Cl [Compound 7a, 6-Amino-2-butoxy-9-(4-piperazinyl)ethyl-7,9-dihydro-8H-purin-8-one Hydrochloride] | – | 12 |
